Experiment [1] addresses Ribosomal protein S6 kinase alpha-1 (Homo sapiens) (UniProt Q15418). The experiment is described as follows: Inhibition of RSK1 Protein Kinase Domain in human A-375 cells at 0.5 uM by KiNativ Profiling analysis relative to control. The format is cell-based. In a few lines: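 Live A375 melanoma cells treated with compound at 5 or 0.5 μM, then lysed. Lysate kinases were labeled with a lysine-reactive ATP or ADP-biotin probe. Inhibition was read as protection of labeling sites from the probe.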

Experiment [2] concerns the target Serine/threonine-protein kinase WNK2 (Homo sapiens) (UniProt Q9Y3S1). The experiment is described as follows: Inhibition of Wnk2 ACT labeling site in human A-375 cells at 0.05 uM by KiNativ Profiling analysis relative to control. It is filed as cell-based.
The target of experiment [3] is Ribosomal protein S6 kinase alpha-2 (Homo sapiens) (UniProt Q15349). The experiment is described as follows: Inhibition of RSK3 Protein Kinase Domain in human A-375 cells at 0.05 uM by KiNativ Profiling analysis relative to control. The format is cell-based.
Experiment [4] addresses Serine/threonine-protein kinase 10 (Homo sapiens) (UniProt O94804). The experiment is described as follows: Inhibition of LOK Lys1 labeling site harbouring NKETGALAAAKVIETK in human A-375 cells at 0.5 uM by KiNativ Profiling analysis relative to control. It is filed as cell-based.
In experiment [5] the target is RAC-beta serine/threonine-protein kinase (Homo sapiens) (UniProt P31751). Briefly: Inhibition of AKT2 ATP Loop labeling site in human A-375 cells at 0.05 uM by KiNativ Profiling analysis relative to control. The format is cell-based.
The target in experiment [6] is T1, Phosphatidylinositol 5-phosphate 4-kinase type-2 alpha (Homo sapiens) (UniProt P48426).
T1 sequence (whole entry): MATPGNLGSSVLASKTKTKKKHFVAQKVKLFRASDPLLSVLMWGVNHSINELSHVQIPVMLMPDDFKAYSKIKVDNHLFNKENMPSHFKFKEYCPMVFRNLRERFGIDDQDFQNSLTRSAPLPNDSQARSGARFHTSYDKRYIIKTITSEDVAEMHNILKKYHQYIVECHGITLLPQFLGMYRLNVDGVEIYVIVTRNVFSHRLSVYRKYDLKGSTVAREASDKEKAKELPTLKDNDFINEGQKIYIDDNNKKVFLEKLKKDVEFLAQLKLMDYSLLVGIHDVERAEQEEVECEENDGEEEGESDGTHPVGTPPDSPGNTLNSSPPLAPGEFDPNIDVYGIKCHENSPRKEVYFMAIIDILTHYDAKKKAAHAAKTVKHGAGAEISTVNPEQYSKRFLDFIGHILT
Briefly: Inhibition of PIP4K2A ATP labeling site in human A-375 cells at 5 uM by KiNativ Profiling analysis relative to control. The format is cell-based.

Experiment [7] concerns the target Diacylglycerol kinase alpha (Homo sapiens) (UniProt P23743). Briefly: Inhibition of DGKA ATP labeling site harbouring in human A-375 cells at 0.5 uM by KiNativ Profiling analysis relative to control. The format is cell-based. Put shortly: (§1)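 Live A375 melanoma cells were treated with compound at 0.5 or 5 μM, then lysed. Lysates were labeled with a lysine-reactive ATP or ADP-biotin probe. The read-out was protection of each kinase probe-labeling site from labeling, relative to control.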

The target in experiment [8] is Cyclin-dependent kinase 11B (Homo sapiens) (UniProt P21127). Briefly: Inhibition of CDK11 Lys2 labeling site in human A-375 cells at 0.05 uM by KiNativ Profiling analysis relative to control. The format is cell-based.
Experiment [9] deals with Calcium/calmodulin-dependent protein kinase type 1 (Homo sapiens) (UniProt Q14012). The experiment is described as follows: Inhibition of CaMK1a Lys1 labeling site in human A-375 cells at 0.05 uM by KiNativ Profiling analysis relative to control. It is filed as cell-based.
Experiment [10] has as its target Mitogen-activated protein kinase kinase kinase kinase 4 (Homo sapiens, UniProt O95819). The experiment is described as follows: Inhibition of ZC1/HGK (unknown origin) Lys1 labeling site by KiNativ Profiling analysis.
Experiment [11] addresses Serine/threonine-protein kinase WNK4 (Homo sapiens) (UniProt Q96J92). The experiment is described as follows: Inhibition of Wnk4 Lys2 labeling site in human A-375 cells at 0.05 uM by KiNativ Profiling analysis relative to control. The format is cell-based.
For experiment [12], the target named is Mitogen-activated protein kinase 9 (Homo sapiens, UniProt P45984). Briefly: Inhibition of JNK2 Lys2 labeling site in human A-375 cells at 5 uM by KiNativ Profiling analysis relative to control. It is filed as cell-based.
Experiment [13] addresses Epidermal growth factor receptor (Homo sapiens) (UniProt P00533). The experiment is described as follows: Inhibition of EGFR Lys1 labeling site in human A-375 cells at 0.5 uM by KiNativ Profiling analysis relative to control. It is filed as cell-based. In a few lines: as §1
For experiment [14], the target named is T2, Aurora kinase C (Homo sapiens) (UniProt Q9UQB9).
T2 sequence (whole entry): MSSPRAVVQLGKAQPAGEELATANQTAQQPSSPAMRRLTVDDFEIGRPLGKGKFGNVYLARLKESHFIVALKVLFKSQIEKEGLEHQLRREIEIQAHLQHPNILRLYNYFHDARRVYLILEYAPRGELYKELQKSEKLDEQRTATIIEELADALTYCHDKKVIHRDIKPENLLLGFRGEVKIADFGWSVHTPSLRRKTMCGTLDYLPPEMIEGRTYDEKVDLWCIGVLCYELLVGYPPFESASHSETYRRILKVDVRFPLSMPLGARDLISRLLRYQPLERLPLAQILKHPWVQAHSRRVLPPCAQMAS
The experiment is described as follows: Inhibition of AurC ATP Loop labeling site in human A-375 cells at 5 uM by KiNativ Profiling analysis relative to control. It is filed as cell-based. In a few lines:
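Live A375 melanoma cells were treated with compound at 5 or 0.5 μM, then lysed. The lysates were labeled with a lysine-reactive ATP or ADP-biotin probe. Kinase protection from probe labeling was measured by KiNativ.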

Experiment [15] has as its target Cyclin-dependent kinase 17 (Homo sapiens) (UniProt Q00537). Briefly: Inhibition of PCTAIRE2 Lys2 labeling site in human A-375 cells at 0.5 uM by KiNativ Profiling analysis relative to control. It is filed as cell-based.
The target in experiment [16] is Phosphatidylinositol 3-kinase catalytic subunit type 3 (Homo sapiens) (UniProt Q8NEB9). The experiment is described as follows: Inhibition of PIK3C3 ATP labeling site in human A-375 cells at 0.05 uM by KiNativ Profiling analysis relative to control. It is filed as cell-based.
For experiment [17], the target named is T3, Mitogen-activated protein kinase 12 (Homo sapiens) (UniProt P53778).
T3 sequence (whole entry): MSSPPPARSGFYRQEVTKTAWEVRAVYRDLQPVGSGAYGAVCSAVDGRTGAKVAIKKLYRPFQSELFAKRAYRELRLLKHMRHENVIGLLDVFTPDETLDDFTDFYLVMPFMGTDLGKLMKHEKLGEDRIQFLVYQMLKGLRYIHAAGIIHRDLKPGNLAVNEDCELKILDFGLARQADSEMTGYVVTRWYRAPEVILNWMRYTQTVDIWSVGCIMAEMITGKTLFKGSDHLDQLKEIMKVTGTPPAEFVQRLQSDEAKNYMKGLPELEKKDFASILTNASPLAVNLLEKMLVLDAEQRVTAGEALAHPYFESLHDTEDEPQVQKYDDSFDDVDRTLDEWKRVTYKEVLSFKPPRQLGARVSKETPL
The experiment is described as follows: Inhibition of p38gamma Lys2 labeling site in human Huh-7 cell lysate at 1 uM by KiNativ Profiling analysis relative to control. The format is subcellular.

The target in experiment [18] is Tyrosine-protein kinase ABL2 (Homo sapiens, UniProt P42684). Briefly: Inhibition of ARG ACT labeling site in human Huh-7 cell lysate at 1 uM by KiNativ Profiling analysis relative to control. It is filed as subcellular.

Here are results for 4 compounds from ChEMBL document CHEMBL5696442, “Discovery of type II inhibitors of TGFβ-activated kinase 1 (TAK1) and mitogen-activated protein kinase kinase kinase kinase 2 (MAP4K2)” (J Med Chem, 2015).

RAC-beta serine/threonine-protein kinase (Homo sapiens), sequence (P31751 whole entry): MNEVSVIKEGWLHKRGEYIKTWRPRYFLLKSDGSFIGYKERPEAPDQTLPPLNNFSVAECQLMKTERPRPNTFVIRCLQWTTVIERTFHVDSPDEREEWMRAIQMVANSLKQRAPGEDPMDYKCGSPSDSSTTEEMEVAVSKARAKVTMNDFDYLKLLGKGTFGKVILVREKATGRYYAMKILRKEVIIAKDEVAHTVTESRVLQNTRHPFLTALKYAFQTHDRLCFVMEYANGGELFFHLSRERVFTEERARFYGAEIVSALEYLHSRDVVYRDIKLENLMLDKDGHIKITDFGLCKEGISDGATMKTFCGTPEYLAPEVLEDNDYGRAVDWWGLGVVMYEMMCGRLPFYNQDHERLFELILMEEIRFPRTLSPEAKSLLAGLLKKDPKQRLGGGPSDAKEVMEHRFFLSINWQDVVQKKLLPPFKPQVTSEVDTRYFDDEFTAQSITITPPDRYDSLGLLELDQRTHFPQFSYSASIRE
Ribosomal protein S6 kinase alpha-1 (Homo sapiens), sequence (Q15418 whole entry, the tested form may be a part): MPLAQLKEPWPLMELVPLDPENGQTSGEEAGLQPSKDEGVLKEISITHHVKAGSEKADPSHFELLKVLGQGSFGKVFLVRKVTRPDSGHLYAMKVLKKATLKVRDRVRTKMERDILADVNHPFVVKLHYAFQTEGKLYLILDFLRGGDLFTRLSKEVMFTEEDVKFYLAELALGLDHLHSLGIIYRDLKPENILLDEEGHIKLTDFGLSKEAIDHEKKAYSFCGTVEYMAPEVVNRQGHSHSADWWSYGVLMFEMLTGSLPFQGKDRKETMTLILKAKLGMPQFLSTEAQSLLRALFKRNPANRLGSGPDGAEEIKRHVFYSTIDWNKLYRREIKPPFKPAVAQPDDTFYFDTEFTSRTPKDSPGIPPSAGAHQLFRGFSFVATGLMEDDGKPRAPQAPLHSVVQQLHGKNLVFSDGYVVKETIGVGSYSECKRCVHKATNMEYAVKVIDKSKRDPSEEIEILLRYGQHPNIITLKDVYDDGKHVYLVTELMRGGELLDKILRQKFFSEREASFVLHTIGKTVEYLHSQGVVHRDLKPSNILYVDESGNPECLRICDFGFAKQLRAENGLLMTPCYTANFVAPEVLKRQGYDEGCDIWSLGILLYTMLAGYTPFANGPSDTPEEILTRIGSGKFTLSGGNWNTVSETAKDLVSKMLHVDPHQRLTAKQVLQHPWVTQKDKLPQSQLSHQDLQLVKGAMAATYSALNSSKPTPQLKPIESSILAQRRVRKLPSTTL
Calcium/calmodulin-dependent protein kinase type 1 (Homo sapiens), sequence (Q14012 whole entry, looked up): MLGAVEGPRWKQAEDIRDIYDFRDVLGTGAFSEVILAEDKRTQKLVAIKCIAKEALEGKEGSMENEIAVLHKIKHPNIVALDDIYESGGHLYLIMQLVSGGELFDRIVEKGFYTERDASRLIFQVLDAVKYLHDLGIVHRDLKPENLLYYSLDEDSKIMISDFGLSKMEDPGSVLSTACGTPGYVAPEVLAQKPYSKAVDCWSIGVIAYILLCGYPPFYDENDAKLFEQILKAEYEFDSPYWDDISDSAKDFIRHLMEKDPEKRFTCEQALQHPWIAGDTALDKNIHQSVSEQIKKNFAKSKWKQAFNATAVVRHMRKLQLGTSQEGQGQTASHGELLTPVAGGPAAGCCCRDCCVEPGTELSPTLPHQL
Phosphatidylinositol 3-kinase catalytic subunit type 3 (Homo sapiens), sequence (Q8NEB9 whole entry): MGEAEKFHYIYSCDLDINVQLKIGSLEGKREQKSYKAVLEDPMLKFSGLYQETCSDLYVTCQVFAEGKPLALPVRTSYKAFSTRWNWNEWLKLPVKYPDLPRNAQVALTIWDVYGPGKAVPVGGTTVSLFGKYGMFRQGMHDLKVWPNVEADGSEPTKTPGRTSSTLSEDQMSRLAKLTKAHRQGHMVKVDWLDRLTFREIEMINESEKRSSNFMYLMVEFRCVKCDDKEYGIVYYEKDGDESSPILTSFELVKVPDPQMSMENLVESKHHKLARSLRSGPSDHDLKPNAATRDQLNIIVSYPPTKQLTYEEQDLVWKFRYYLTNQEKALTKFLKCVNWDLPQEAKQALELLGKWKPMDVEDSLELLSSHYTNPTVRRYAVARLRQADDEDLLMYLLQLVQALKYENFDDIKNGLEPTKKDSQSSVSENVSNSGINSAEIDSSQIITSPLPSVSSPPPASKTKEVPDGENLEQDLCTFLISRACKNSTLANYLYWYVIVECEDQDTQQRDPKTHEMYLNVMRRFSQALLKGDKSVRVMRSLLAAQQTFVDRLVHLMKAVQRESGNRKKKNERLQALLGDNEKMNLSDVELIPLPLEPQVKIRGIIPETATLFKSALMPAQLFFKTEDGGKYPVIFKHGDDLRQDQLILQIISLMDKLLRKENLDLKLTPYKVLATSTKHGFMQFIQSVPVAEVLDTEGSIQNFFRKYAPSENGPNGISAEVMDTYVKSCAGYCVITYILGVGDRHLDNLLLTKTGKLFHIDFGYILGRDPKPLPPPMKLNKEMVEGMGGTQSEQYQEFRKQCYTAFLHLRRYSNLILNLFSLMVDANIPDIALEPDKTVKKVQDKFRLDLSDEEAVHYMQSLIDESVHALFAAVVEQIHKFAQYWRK
Tyrosine-protein kinase ABL2, sequence (P42684 whole entry): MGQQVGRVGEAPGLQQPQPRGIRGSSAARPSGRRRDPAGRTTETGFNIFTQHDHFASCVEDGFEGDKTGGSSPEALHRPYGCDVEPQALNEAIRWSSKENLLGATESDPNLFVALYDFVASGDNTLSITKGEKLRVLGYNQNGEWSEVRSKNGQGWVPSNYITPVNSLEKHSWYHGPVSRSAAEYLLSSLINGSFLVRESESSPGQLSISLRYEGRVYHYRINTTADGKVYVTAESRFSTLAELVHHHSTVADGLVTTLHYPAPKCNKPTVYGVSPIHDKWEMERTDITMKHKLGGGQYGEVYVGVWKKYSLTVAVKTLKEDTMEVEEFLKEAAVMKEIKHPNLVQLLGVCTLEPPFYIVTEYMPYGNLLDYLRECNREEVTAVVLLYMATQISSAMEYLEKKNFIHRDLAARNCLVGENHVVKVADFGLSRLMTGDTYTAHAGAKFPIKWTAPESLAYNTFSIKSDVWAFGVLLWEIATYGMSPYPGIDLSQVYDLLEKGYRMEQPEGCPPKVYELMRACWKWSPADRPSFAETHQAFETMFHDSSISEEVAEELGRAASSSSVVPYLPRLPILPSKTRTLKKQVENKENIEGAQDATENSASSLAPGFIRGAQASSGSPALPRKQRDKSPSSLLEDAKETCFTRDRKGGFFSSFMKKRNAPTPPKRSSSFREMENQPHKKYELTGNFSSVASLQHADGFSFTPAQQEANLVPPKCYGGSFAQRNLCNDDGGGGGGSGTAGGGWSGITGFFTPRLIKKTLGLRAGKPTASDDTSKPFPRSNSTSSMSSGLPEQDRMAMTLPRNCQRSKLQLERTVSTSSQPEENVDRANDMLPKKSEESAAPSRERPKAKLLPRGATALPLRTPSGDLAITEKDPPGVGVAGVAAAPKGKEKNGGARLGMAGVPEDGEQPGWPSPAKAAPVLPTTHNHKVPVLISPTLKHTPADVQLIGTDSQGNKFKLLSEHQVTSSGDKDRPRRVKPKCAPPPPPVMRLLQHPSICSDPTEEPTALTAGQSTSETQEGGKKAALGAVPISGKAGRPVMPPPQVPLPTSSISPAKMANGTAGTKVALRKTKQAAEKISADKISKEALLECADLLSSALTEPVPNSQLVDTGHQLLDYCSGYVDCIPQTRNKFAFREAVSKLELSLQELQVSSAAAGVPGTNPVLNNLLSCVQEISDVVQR
Mitogen-activated protein kinase kinase kinase kinase 4, sequence (O95819 whole entry): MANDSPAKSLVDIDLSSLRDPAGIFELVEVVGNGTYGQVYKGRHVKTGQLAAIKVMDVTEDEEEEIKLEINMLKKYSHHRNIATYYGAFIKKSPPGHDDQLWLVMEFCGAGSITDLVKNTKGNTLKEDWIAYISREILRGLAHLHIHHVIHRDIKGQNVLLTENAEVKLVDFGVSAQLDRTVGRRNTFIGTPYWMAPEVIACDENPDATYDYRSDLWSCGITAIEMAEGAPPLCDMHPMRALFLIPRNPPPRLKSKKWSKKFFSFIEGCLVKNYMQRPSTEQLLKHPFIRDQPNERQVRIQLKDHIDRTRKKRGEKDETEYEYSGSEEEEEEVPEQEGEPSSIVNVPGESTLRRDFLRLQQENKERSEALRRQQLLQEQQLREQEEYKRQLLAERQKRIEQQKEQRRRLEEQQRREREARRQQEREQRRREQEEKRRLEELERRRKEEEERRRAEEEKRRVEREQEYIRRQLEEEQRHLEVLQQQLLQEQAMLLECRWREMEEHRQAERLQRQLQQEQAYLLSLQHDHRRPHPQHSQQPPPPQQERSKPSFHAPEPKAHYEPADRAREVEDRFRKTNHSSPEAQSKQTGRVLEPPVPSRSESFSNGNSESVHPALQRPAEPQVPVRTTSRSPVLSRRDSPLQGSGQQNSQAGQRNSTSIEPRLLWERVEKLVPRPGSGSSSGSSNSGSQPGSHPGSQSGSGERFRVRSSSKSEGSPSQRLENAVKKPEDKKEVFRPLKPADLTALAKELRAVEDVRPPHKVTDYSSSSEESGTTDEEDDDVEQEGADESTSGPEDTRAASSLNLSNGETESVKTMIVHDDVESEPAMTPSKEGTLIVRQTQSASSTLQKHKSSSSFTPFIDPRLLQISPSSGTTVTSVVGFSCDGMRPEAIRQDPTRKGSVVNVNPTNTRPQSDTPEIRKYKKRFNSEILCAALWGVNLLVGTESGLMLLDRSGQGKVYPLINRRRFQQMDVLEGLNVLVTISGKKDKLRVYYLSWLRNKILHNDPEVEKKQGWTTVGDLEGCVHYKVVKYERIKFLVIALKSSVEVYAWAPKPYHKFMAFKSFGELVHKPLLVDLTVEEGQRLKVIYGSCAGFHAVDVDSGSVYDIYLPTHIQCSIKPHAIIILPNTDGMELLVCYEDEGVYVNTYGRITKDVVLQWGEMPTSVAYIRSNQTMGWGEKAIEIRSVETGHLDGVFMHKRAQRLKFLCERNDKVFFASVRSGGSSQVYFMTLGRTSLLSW

For the compound `CCN1CCN(Cc2ccc(NC(=O)c3ccc(C)c(/C=C/c4cnc5[nH]ccc5c4OC)c3)cc2C(F)(F)F)CC1`, the inhibition (usually the change of the read-out against control, counted positive when it falls) in experiment [1] was 3.2%; in [2], 10.1%; in [3], 1.4%; in experiment [4], 61.8%; in experiment [5], 20.9%; in [6], 4.7%. Besides, the inhibition in experiment [7] is -8.3%; in [8] it was -9.4%; in experiment [9], 21.5%; in [11] it was -9.1%; in experiment [12] it was 76.9%; in experiment [13], 0.4%. For the same compound, the inhibition in experiment [14] was 48.5%; in experiment [15], 29.6%; in experiment [16] it was 38.2%. Besides, the IC50 (commonly the concentration needed to halve the response being measured) in experiment [10] stood at 9.75 µM.
As to `CNc1cc(Oc2cc(C(=O)Nc3cc(-n4cnc(C)c4)cc(C(F)(F)F)c3)ccc2C)ncn1`, the inhibition in experiment [17] is 5.5%; in experiment [18] it was 59.7%.
As to `CCN1CCN(Cc2ccc(NC(=O)c3ccc(C)c(Oc4ccnc5[nH]ccc45)c3)cc2C(F)(F)F)CC1`, the inhibition in experiment [1] is 0.9%; in [2], 10.3%; in [3] it was -4.7%; in experiment [4], 74.7%; in experiment [5], -3.9%; in experiment [6] it was 0.9%. The inhibition is -9.4% in experiment [7]; 32.1% in experiment [8]; 34.9% in experiment [9]; 0.1% in [11]; 90.3% in experiment [12]; -8.8% in experiment [13]. In addition, the figures for the inhibition in [14], in [15] and in experiment [16] were 31.4%, 54.6% and 33.3%, respectively. In addition, the half-maximal inhibitory concentration (IC50) in experiment [10] came to 3.25 µM.
Take `CNc1cc(Oc2cc(C(=O)Nc3cc(N4CCN(C)CC4)cc(C(F)(F)F)c3)ccc2C)ncn1`: the inhibition came to 12.8% in experiment [17] and 49.4% in experiment [18].
